{"source": "paper PMC9214057", "about": "(Acta Pharmaceutica Sinica. B, 2022)", "key": {"[1]": {"tested_on": "PD-L1", "conditions": "cited from earlier work"}, "[2]": {"tested_on": "B16F10 tumor", "conditions": "60 mg/kg; cited from earlier work"}, "[3]": {"tested_on": "human SCC-3 tumor", "conditions": "20 mg/kg; cited from earlier work"}, "[4]": {"tested_on": "PD-1/NFAT reporter-Jurkat cells", "experiment": "PD-L1 cell-based assay"}, "[5]": {"tested_on": "hPD-L1 MC38 cells", "experiment": "PD-L1 expression and localisation by Western blotting / immunofluorescence", "assay_type": "cell-based, mouse", "conditions": "24 h", "in_short": "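hPD-L1 MC38 cells were exposed for 24 h. For immunofluorescence, cells on glass-bottom dishes were treated at 1 and 10 μmol/L, fixed, permeabilized, stained overnight with anti-PD-L1, then Alexa Fluor 488 secondary with DAPI, and imaged by confocal microscopy. For Western blotting, whole cells were treated at 0.1–10 μmol/L. Per lane, 60 μg protein was run on 10% SDS-PAGE and transferred to nitrocellulose. Primary antibody was 1:1000 overnight at 4 °C; β-actin or Na/K-ATPase served as loading control. Bands were quantified by densitometry.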"}}, "note": "Residues, ends and D or L forms follow the SMILES beside them. *: point of attachment. Cbz = O=C(OCc1ccccc1)*", "data": [{"smiles": "C[C@@H](O)[C@H](NC(=O)N[C@@H](CC(N)=O)c1nc([C@@H](N)CO)no1)C(=O)O", "note": "[CA-170]", "values": [{"measurement": "direct binding to PD-L1", "setting": "[1]", "result": "no direct binding"}]}, {"smiles": "COc1nc(OCc2cccc(-c3ccccc3)c2C)ccc1CNCCNC(C)=O", "note": "[BMS202]", "values": [{"measurement": "inhibition rate in B16F10 tumor", "setting": "[2]", "result": 50.1, "unit": "%"}, {"measurement": "inhibition rate in humanized mouse-transplanted human SCC-3 tumor", "setting": "[3]", "result": 41, "unit": "%"}, {"measurement": "concentration required in the T cell activation assay", "setting": "[4]", "result": "more than 10 μmol/L"}]}, {"smiles": "CCN(CC)CCCC(C)Nc1ccnc2cc(Cl)ccc12", "note": "(stereo not drawn) [chloroquine]", "values": [{"measurement": "PD-L1 protein expression / distribution", "setting": "[5]", "result": "increased"}]}, {"smiles": "CC(C)C[C@@H](C=O)NC(=O)[C@H](CC(C)C)NC(=O)[C@H](CC(C)C)NC(=O)OCc1ccccc1", "note": "[MG132] (Cbz-Leu-Leu-Leu-aldehyde)", "values": [{"measurement": "PD-L1 protein expression / distribution", "setting": "[5]", "result": "increased"}]}]}
